From publication PMC9008867 (Therapeutic Advances in Medical Oncology, 2022)
“And” between values parts separate entries of the source, which are not always exact repeats. Equal values may be shown once. Read-outs that look alike come from different tables or passages of the source.

Columns and labels:
[1] = tested on: Asian patients with advanced or metastatic malignancies; test: Adverse events; type: in vivo, human; conditions: Schedule 1; patients n (%)
Method in brief: (§1)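 Test compound given orally by schedule. Schedule 1: Mon/Thu, 28-day cycle. Schedule 2: Mondays weekly, 28-day cycle. Schedule 3: Mon/Wed for 2 of 3 weeks, 21-day cycle. Schedule 4: Mon/Wed/Fri, 28-day cycle. All patients received anorexia/nausea prophylaxis. AEs were recorded up to 30 days after the last dose and graded every 2 weeks for cycles 1–2, then every 4 weeks.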

[2] = tested on: Asian patients with advanced or metastatic malignancies; test: Adverse events; type: in vivo, human; conditions: Schedule 3; patients n (%)
Method in brief: as §1

[3] = tested on: Asian patients with advanced or metastatic malignancies; test: Adverse events; type: in vivo, human; conditions: Schedule 4; patients n (%)
Method in brief: as §1

[4] = tested on: Asian patients with advanced or metastatic malignancies; test: Phase 1a 3 + 3 dose escalation: DLT, MTD, RP2D, tolerability, deaths; type: in vivo, human
Method in brief: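 Modified 3+3 design: ≥3 patients per cohort, expanded to six after one DLT; DLTs were assessed in cycle 1. DLT was possibly drug-related grade ≥3 nonhaematological toxicity (not reversible asymptomatic electrolyte changes or hair loss). Haematological DLT: grade 4 neutropenia ≥7 days, febrile neutropenia, or grade ≥3 thrombocytopenia with bleeding. 2/6 DLTs set the MTD; RP2D was the next lower level. Deaths were counted within 30 days of last dose.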

[5] = Plasma selinexor pharmacokinetics; type: in vivo, human
XPO1 = XPO1 mRNA expression in PBMCs/leukocytes by qRT-PCR pre and post dose; type: in vivo, human; conditions: 40 and 50 mg/m^2, 10 patients assessed
tumour biopsies = test: Immunohistochemistry of paired pretreatment and ontreatment tumour biopsies; type: in vivo, human
Method in brief: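 Paired pretreatment and on-treatment tumour biopsies came from six consenting dose-escalation patients. IHC covered […], Ki67 for proliferation, and ApopTag and cleaved caspase 3 for apoptosis.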

[6] = tested on: advanced or metastatic malignancies; test: Antitumour response; type: in vivo, human
Method in brief: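 Solid tumours were imaged by CT or MRI and scored by RECIST 1.1. NHL was scored by IWG criteria; CTCL by consensus criteria with mSWAT skin scoring plus nodes, blood and viscera. Response was documented at least once at 8 weeks, then every two cycles. Evaluable patients had ≥1 dose and ≥1 postbaseline scan. Expansion dosing: flat 60 mg on days 1, 4, 8, 11 of 21-day cycles.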

colorectal cancer = test: Exploratory PFS subgroup analysis in advanced colorectal cancer patients; type: in vivo, human
[7] = cited from earlier work
[8] = tested on: relapsed or refractory diffuse large B cell lymphoma; conditions: relapsed or refractory DLBCL; cited from earlier work
[9] = tested on: metastatic castration-resistant prostate cancer; conditions: eight patients with measurable disease at baseline; cited from earlier work
[10] = tested on: metastatic triple-negative breast cancer; conditions: 10 heavily pretreated patients; cited from earlier work
leukocytes = conditions: cited from earlier work
[11] = tested on: human melanoma cell lines; conditions: cited from earlier work
[12] = Schedule 2, 70 mg/m^2 once a week, six patients
[13] = Schedule 3, 50 mg/m^2, subsequent four patients
[14] = after 6 weeks of treatment vs baseline, lymphoma, thymoma, colorectal carcinoma
[15] = all dose levels, 74 evaluable patients
[16] = phase 1b expansion cohort, 35 evaluable patients
[17] = Caucasian patients, 39 mg/m^2, n = 9

With `O=C(/C=C\n1cnc(-c2cc(C(F)(F)F)cc(C(F)(F)F)c2)n1)NNc1cnccn1` [selinexor] the “Anaemia, Any grade” value [1] was 1 (16.6) %, the “Anorexia, Any grade” value [1] was 4 (66.6) % and the “Dehydration, Any grade” value [1] was 1 (16.6) %. The “Diarrhoea, Any grade” value [1] was 2 (33.3) %, the “Fatigue, Any grade” value [1] was 6 (100) % and the “Hypokalaemia, Any grade” value [1] was 2 (33.3) %. For the same compound, the “Hypomagnesemia, Any grade” value [1] was 1 (16.6) %, the “Hyponatremia, Any grade” value [1] was 6 (100) % and the “Nausea, Any grade” value [1] was 1 (16.6) %. For the same compound, the “Thrombocytopenia, Any grade” value [1] was 2 (33.3) %, the “Vomiting, Any grade” value [1] was 1 (16.6) % and the “Weight loss, Any grade” value [1] was 1 (16.6) %. For the same compound, the “Abdominal discomfort, Any grade” value [2] was 3 (20) %, the “Abdominal discomfort, G1/G2” value [2] was 3 (20) % and the “Anaemia, Any grade” value [2] was 3 (20) %. The “Anorexia, Any grade” value [2] was 11 (73.33) %, the “Conjunctivitis, Any grade” value [2] was 1 (6.66) % and the “Constipation, Any grade” value [2] was 1 (6.66) %. For the same compound, the “Dehydration, Any grade” value [2] was 2 (13.33) %, the “Diarrhoea, Any grade” value [2] was 5 (33.33) % and the “Dry skin, Any grade” value [2] was 1 (6.66) %. For the same compound, the “Dysgeusia, Any grade” value [2] was 2 (13.33) %, the “Edema, Any grade” value [2] was 1 (6.66) % and the “Fatigue, Any grade” value [2] was 13 (86.66) %. The “Giddiness, Any grade” value [2] was 2 (13.33) %, the “Hypocalcaemia, Any grade” value [2] was 1 (6.66) % and the “Hypokalaemia, Any grade” value [2] was 4 (26.66) %. The “Hypomagnesemia, Any grade” value [2] was 6 (40) %, the “Hyponatremia, Any grade” value [2] was 13 (86.66) % and the “Hypophosphatemia, Any grade” value [2] was 6 (40) %. The “Increased flatulence, Any grade” value [2] was 1 (6.66) %, the “Increased flatulence, G1/G2” value [2] was 1 (6.66) % and the “Lethargy, Any grade” value [2] was 1 (6.66) %. For the same compound, the “Nausea, Any grade” value [2] was 4 (26.66) %, the “Thrombocytopenia, Any grade” value [2] was 4 (26.66) % and the “Vomiting, Any grade” value [2] was 5 (33.33) %. For the same compound, the “Weight loss, Any grade” value [2] was 4 (26.66) %, the “Abdominal discomfort, Any grade” value [3] was 2 (18.18) % and the “Abdominal discomfort, G1/G2” value [3] was 2 (18.18) %. For the same compound, the “Anaemia, Any grade” value [3] was 3 (27.27) %, the “Anorexia, Any grade” value [3] was 5 (45.45) % and the “Cataract, Any grade” value [3] was 1 (9.09) %. For the same compound, the “Diarrhoea, Any grade” value [3] was 4 (36.36) %, the “Dysgeusia, Any grade” value [3] was 2 (18.18) % and the “Dyspnoea/Shortness of breath, Any grade” value [3] was 3 (27.27) %. For the same compound, the “Dyspnoea/Shortness of breath, G1/G2” value [3] was 2 (18.18) %, the “Dyspnoea/Shortness of breath, G3/G4” value [3] was 1 (9.09) % and the “Fatigue, Any grade” value [3] was 11 (100) %. For the same compound, the “Hypocalcaemia, Any grade” value [3] was 1 (9.09) %, the “Hypokalaemia, Any grade” value [3] was 1 (9.09) % and the “Hypomagnesemia, Any grade” value [3] was 3 (27.27) %. The “Hyponatremia, Any grade” value [3] was 10 (90.90) %, the “Hypophosphatemia, Any grade” value [3] was 1 (9.09) % and the “Nausea, Any grade” value [3] was 2 (18.18) %. The “Neutropenia, Any grade” value [3] was 1 (9.09) %, the “Thrombocytopenia, Any grade” value [3] was 6 (54.54) % and the “Vomiting, Any grade” value [3] was 2 (18.18) %. For the same compound, the “Weight loss, Any grade” value [3] was 3 (27.27) %, the tolerability ([4]; 40 mg/m^2 given 2 out of 3 weeks, Asian patient cohort) was “most tolerable” and the DLTs ([4]; Schedule 1, 40 mg/m^2 twice-a-week continuous, six patients) was “no DLTs were observed”. For the same compound, the “patients with DLTs” value ([4]; Schedule 2, 50 mg/m^2 once a week, three patients) was “none of the three patients”, the DLTs ([4]; Schedule 2, 60 mg/m^2 once a week, three patients) was “did not show any DLTs” and the “patients with grade 3 fatigue that persisted for more than 5 days” value ([4]; Schedule 2, 70 mg/m^2 once a week, additional four patients) was “one patient”. The “patients with grade 3 thrombocytopenia” value [4, 12] was “one patient”, the “patients with grade 3 vomiting” value [4, 12] was “one patient” and the “patients developing DLTs” value ([4]; Schedule 3, 40 mg/m^2 twice a week 2 out of 3 weeks) was 0/3. For the same compound, the “patients with G3 fatigue” value ([4]; Schedule 3, 50 mg/m^2, first six patients) was “one out of six patients”, the “patients with G3 dehydration from loss of appetite” value [4, 13] was “One out of the subsequent four patients” and the “patients with G3 hyponatremia” value [4, 13] was “one other patient”. The “patients with G3 diarrhoea and G3 syncope” value ([4]; Schedule 4, 16 mg/m^2 three times a week continuous) was “two out of five patients”, the “patients developing DLTs (G3 fatigue and G3 septicaemia)” value ([4]; Schedule 4, 20 mg/m^2 three times a week continuous) was “two out of six patients” and the tolerability of schedule ([4]; Schedule 4, three-times-a-week continuous dosing) was “deemed intolerable”. The “deaths within 30 days of the last study drug administration” value ([4]; phase 1a cohort, none related to the study drug) was “eight”, the “RP2D, flat dose” value ([4]; twice a week with a 1-week drug holiday every 3-week cycle) was 60 mg and the AUC0-8 dose proportionality ([5]; among 40, 50 and 60 mg/m^2 doses) was “dose-proportional”. For the same compound, the “predose concentrations after multiple doses” value ([5]; cycle 1 day 15 or cycle 2 day 8/day 15) was “either 0 or close to 0”, the AUC(0-t) ([5]; human, plasma, oral, 40 mg/m2) was 5340 ± 1540 ng·h/mL and the Cmax ([5]; human, plasma, oral, 40 mg/m2) was 567 ± 159 ng/mL. For the same compound, the Tmax ([5]; human, plasma, po, 60 mg/m2) was 1 to 4 h, the “mean T1/2” value ([5]; oral, 40-60 mg/m^2) was ~ 6 h and the “patients with at least twofold induction of XPO1 mRNA” value (XPO1; 4 h post dose) was “nine”. For the same compound, the “patients with greater than twofold mRNA increases in XPO1” value (XPO1; 8 h post dose) was “all 10 patients”, the “apoptosis in tumour samples (IHC)” value (tumour biopsies; [14]) was “increase” and the “proliferation in tumour samples (IHC)” value (tumour biopsies; [14]) was “marked decrease”. For the same compound, the “XPO1 cargo protein p53 localization in tumour sections” value (tumour biopsies; patient with NSCLC) was “nuclear accumulation”, the “patients with prolonged stable disease of more than 12 weeks” value [6, 15] was 10 and the “prolonged stable disease of more than 12 weeks” value [6, 15] was 13.5% and 13%. For the same compound, the “patients with confirmed partial response” value ([6]; all dose levels, 74 evaluable, two DLBCL, one Hodgkin's lymphoma, one thymoma) was “four”, the “at least stable disease or better as best response” value [6, 16] was 37.1% and the “patients with at least stable disease or better as best response” value [6, 16] was 13. The “patients with prolonged stable disease of more than 12 weeks” value ([6]; phase 1b expansion cohort, all colorectal cancer) was “four”, the “objective response (confirmed complete and partial response rate)” value ([6]; whole study) was 8% and the “HR for PFS” value (colorectal cancer; RAS/PIK3CA pathway mutation vs wild-type, p = 0.09, log-rank) was 0.58 (0.25–1.32). For the same compound, the “median PFS” value (colorectal cancer; colorectal cancer patients with a RAS/PIK3CA pathway mutation) was 86 days, the “median PFS” value (colorectal cancer; colorectal cancer patients, RAS/PIK3CA wild-type) was 50 days and the PFS (colorectal cancer; one heavily pretreated colorectal cancer patient with BRAF V600E somatic mutation) was 129 days. For the same compound, the AUC0-48 [7, 17] was 5829 ± 1587 ng·h/mL, the Cmax [7, 17] was 553 ± 238 ng/mL and the Mean half-life ([7]; study KCP-330-002) was ~ 6 h. For the same compound, the complete response rate [8] was 13%, the “patients achieving partial response” value [9] was 25% and the “patients achieving stable disease as best radiographic response” value [9] was 50%. The objective responses [10] was “did not result in any objective responses”, the “PD-1 and CTLA4 gene expression” value (leukocytes) was “increase” and the PD-L1 gene expression [11] was “induced”.
